Article PMC10947786 (ACS synthetic biology, 2024)

How the values were obtained:
[1] = Solubility in water; type: physicochemical; conditions: purified peptide
[2] = Hydrogen-deuterium exchange MS; type: physicochemical; conditions: 3:7 D2O:acetonitrile, MALDI-TOF MS (Figure S13); for Hydrogen-deuterium exchange, deuteration within 1 min: 1 min timescale
Outline: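 Purified peptide was dried under vacuum and redissolved in 3:7 D2O:acetonitrile. At set time points over 24 h, aliquots were quenched by spotting onto the MALDI target with saturated sinapinic acid in 3:7 D2O:acetonitrile + 0.1% formic acid (pH = 2). Deuterium uptake was read by MALDI-TOF MS.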

Substance: mycetolassin-15
- solubility in water [1]: > 20 mg/mL
- Hydrogen-deuterium exchange, deuteration within 1 min [2]: only a fraction of the exchangeable protons were deuterated
- Hydrogen-deuterium exchange, deuteration within 24 h [2]: not fully deuterated

Substance: mycetolassin-18
- solubility in water [1]: > 20 mg/mL
- Hydrogen-deuterium exchange, deuteration within 1 min [2]: only a fraction of the exchangeable protons were deuterated
- Hydrogen-deuterium exchange, deuteration within 24 h [2]: not fully deuterated
